Measurements collected from several papers.
Each line is one published result; the experiments were not run side by side.
Target: Phosphorylase b kinase gamma catalytic chain, liver/testis isoform (PHKG2, Homo sapiens, UniProt P15735)
Sequence (P15735 1-406, as in one of the studies): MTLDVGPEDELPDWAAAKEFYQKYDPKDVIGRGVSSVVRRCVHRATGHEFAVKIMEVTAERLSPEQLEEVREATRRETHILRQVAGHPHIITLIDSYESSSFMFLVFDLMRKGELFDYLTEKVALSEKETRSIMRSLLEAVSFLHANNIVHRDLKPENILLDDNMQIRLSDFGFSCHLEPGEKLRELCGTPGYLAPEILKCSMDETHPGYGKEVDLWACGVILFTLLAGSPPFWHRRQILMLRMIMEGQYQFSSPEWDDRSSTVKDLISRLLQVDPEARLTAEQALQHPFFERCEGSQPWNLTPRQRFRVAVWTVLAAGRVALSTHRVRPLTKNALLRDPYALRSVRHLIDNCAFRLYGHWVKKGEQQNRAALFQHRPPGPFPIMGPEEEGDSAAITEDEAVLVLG

Structure (SMILES) | test | system | setting | endpoint | value
CCc1ccccc1C(=O)Nc1n[nH]c2c(C)c(F)c(C3C(C#N)=C(C)N(C)C(C)=C3C#N)cc12 | cell-free assay, competition with immobilised ligand |  | 1 µM | remaining binding | 81%
CCCCNc1ncc2c(-c3ccc(F)cc3)nn(C[C@H]3CC[C@H](N)CC3)c2n1 | target engagement in cells, inhibitor, chemoproteomics |  | 20 mM | inhibition | -3.3%
CCN(CC)CCNC(=O)c1c(C)[nH]c(/C=C2\C(=O)Nc3ccc(F)cc32)c1C | enzyme activity, inhibitor |  | 0.3 µM | inhibition | 81%
O=C1Nc2ccc(Cl)cc2C1=Cc1cc(Cl)c(O)c(Cl)c1 | cell-free assay |  | 0.5 µM | remaining signal | 98.4%
CC(=O)N1CCC(c2ccc(C(=O)NC(=N)N)cc2C(F)(F)F)CC1 | cell-free assay, competition with immobilised ligand |  | 1 µM | remaining binding | 100%
Cc1cnc(NC2CCOCC2)nc1-n1cnc(C(=O)NC(CN)c2cc(F)cc(Cl)c2)c1 (stereo not drawn) | enzyme activity, inhibitor, radiometric |  | 1 µM | remaining activity | 97%
CCC(=O)N[C@H]1CC[C@@H](C(=O)N(C)c2ccc(-c3nc4ccccc4o3)cc2)C1 | cell-free assay, competition with immobilised ligand |  | 1 µM | remaining binding | 100%
CC(C)(C)c1nc(-c2cccc(NS(=O)(=O)c3c(F)cccc3F)c2F)c(-c2ccnc(N)n2)s1 | enzyme activity, inhibitor, radiometric |  | 1 µM | remaining activity | 88%
CC(=O)N1CCC(c2ccc(C(=O)NC3=NCCN3)cc2C(F)(F)F)CC1 | cell-free assay, competition with immobilised ligand |  | 1 µM | remaining binding | 100%
Cc1cc(NC(=O)c2cccc3cc(-c4cccc5[nH]nc(N)c45)ccc23)ccc1F | enzyme activity, inhibitor |  | 0.1 µM | activity vs control | 87%
COc1cc2ncnc(Nc3ccc(Oc4ccccc4)cc3C)c2cc1OC | enzyme activity, inhibitor |  | 1 µM | inhibition | 0%
Cc1ccc(C(=O)NCc2ccsc2)cc1C#Cc1cn(C(C)C)c2ncnc(N)c12 | enzyme activity, inhibitor |  | 1 µM | activity vs control | 110%
CCCCN(CCCC)C(=O)CN1C[C@H](c2cc(OC)c3c(c2)OCO3)[C@@H](C(=O)O)[C@@H]1CC(C)(C)CCC | cell-free assay, competition with immobilised ligand |  | 1 µM | remaining binding | 100%
CCCOc1ccc(OC)c(F)c1C(=O)c1ccc(C(=O)N[C@@H]2CNC[C@H]2NC(=O)c2ccc3[nH]ncc3c2)cc1 | enzyme activity, inhibitor |  | 10 µM | remaining activity | 51%
O=C(Nc1cccnn1)N1CCC(=Cc2cccc(Oc3ccc(C(F)(F)F)cn3)c2)CC1 | cell-free assay, competition with immobilised ligand |  | 1 µM | remaining binding | 88%
Clc1ccc(Nc2nnc(Cc3ccncc3)c3ccccc23)cc1 | cell-free assay |  | 0.5 µM | remaining signal | 91.8%
Cc1ccc(Nc2nccc(N(C)c3ccc4c(C)n(C)nc4c3)n2)cc1S(N)(=O)=O | enzyme activity, inhibitor |  | 10 µM | inhibition | -2%
Oc1cccc(-c2nc(N3CCOCC3)c3oc4ncccc4c3n2)c1 | cell-free assay |  | 0.5 µM | remaining signal | 99.1%
CC(C)c1ccc(NC(=O)c2cccs2)c(-c2nc3ccccc3[nH]c2=O)c1 | enzyme activity, inhibitor |  | 1 µM | activity vs control | 96%
CCCS(=O)(=O)Nc1ccc(F)c(C(=O)c2c[nH]c3ncc(-c4ccc(Cl)cc4)cc23)c1F | enzyme activity, inhibitor |  | 1 µM | inhibition | < 10%
COc1ccc2c(c1)O[C@H](c1ccc(OC)c(OC)c1)C[C@@H]2NC(=O)C1(c2ccc3c(c2)OC(F)(F)O3)CC1 | cell-free assay, competition with immobilised ligand |  | 1 µM | remaining binding | 93%
O=C(Nc1cnn(-c2csc(C(=O)NC3COC3)c2)c1)Nc1c(F)cccc1Cl | enzyme activity, inhibitor |  | 5 µM | remaining activity | 131%
NS(=O)(=O)c1cc(NC(=O)C2(c3ccccc3Cl)CC2)ccc1Oc1cccc(Cl)c1 | cell-free assay, competition with immobilised ligand |  | 1 µM | remaining binding | 100%
N#CCCc1ccc2c(c1)-c1[nH]c3ccc([N+](=O)[O-])cc3c1CC(=O)N2 | cell-free assay |  | 0.5 µM | remaining signal | 99.1%
CCN1CCN(Cc2ccc(NC(=O)c3ccc(C)c(Oc4ccnc5[nH]ccc45)c3)cc2C(F)(F)F)CC1 | target engagement in cells, inhibitor, chemoproteomics | Huh-7 | 10 µM | inhibition | -12.3%
COc1cccc2c(NCc3ccccc3)nc(-n3c(N)nc4ccccc43)nc12 | target engagement in cells, inhibitor, chemoproteomics |  | 20 mM | inhibition | 4.6%
COc1cc2c(Nc3ccc(Br)cc3F)ncnc2cc1OCC1CCN(C)CC1 | cell-free assay |  | 0.5 µM | remaining signal | 99.1%
